Source: ChEMBL document CHEMBL4130552, “Design, synthesis and biological evaluation of novel benzimidazole amidines as potent multi-target inhibitors for the treatment of non-small cell lung cancer” (Eur J Med Chem, 2018)
Activity calls are given as the source filed them. The calls are words filed in the database; no cut-off is given here.

Legend:
A549 [1] = assay: Antiproliferative activity against human A549 cells after 72 hrs by MTT assay; type: functional, cell-based; conditions: A549, 72 h
Procedure, shortened: (§1)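 Cells seeded at 5000/well on day 0 in medium with 10% FBS, 2 mM L-glutamine, penicillin/streptomycin, 37 °C, 5% CO2. Compounds added at five 10-fold dilutions with DMSO ≤0.1%, then 72 h exposure. MTT absorbance converted to percentage growth versus untreated wells. IC50 by linear regression between bracketing concentrations. Quadruplicate points, three independent experiments.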

CFPAC-1 = assay: Antiproliferative activity against human CFPAC-1 cells after 72 hrs by MTT assay; type: functional, cell-based; conditions: CFPAC-1, 72 h; procedure, shortened: as §1
HeLa = assay: Antiproliferative activity against human HeLa cells after 72 hrs by MTT assay; type: functional, cell-based; procedure, shortened: as §1
SW-620 = assay: Antiproliferative activity against human SW620 cells after 72 hrs by MTT assay; type: functional, cell-based; conditions: SW-620, 72 h; procedure, shortened: as §1
WI-38 = assay: Antiproliferative activity against human WI38 cells after 72 hrs by MTT assay; type: cell-based; conditions: WI-38, 72 h; procedure, shortened: as §1
A549 [2] = assay: Induction of apoptosis in human A549 cells assessed as necrotic cells at 2 times antiproliferative IC50 after 48 hrs by Annexin V-FITC/propidium iodide staining based fluorescence microscopic method (reference value: 0%); type: functional
A549 [3] = assay: Induction of apoptosis in human A549 cells assessed as early apoptotic cells at 2 times antiproliferative IC50 after 48 hrs by Annexin V-FITC/propidium iodide staining based fluorescence microscopic method (reference value: 0.52%); type: functional
A549 [4] = assay: Induction of apoptosis in human A549 cells assessed as viable cells at 2 times antiproliferative IC50 after 48 hrs by Annexin V-FITC/propidium iodide staining based fluorescence microscopic method (reference value: 99.48%); type: functional
A549 [5] = assay: Induction of apoptosis in human A549 cells assessed as late apoptotic cells at 2 times antiproliferative IC50 after 48 hrs by Annexin V-FITC/propidium iodide staining based fluorescence microscopic method (reference value: 0%); type: functional
A549 [6] = assay: Downregulation of PDE5 protein expression in human A549 cells at 2 times antiproliferative IC50 after 48 hrs by Western blot method; type: functional, cell-based
Procedure, shortened: (§2)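 Lysis in RIPA buffer (20 mM Tris-HCl pH 7.5, 150 mM NaCl, EDTA, EGTA, 1% NP-40, 1% deoxycholate, protease inhibitors). Blocking 1 h in 4% BSA/TBST, primary antibody overnight at 4 °C, HRP secondary 1 h, chemiluminescence. Densitometry normalised to alpha-tubulin; two independent experiments.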

A549 [7] = assay: Downregulation of CDK9/CyclinT1 protein expression in human A549 cells at 2 times antiproliferative IC50 after 48 hrs by Western blot method; type: functional, cell-based; procedure, shortened: as §2
[8] = target: Cellular tumor antigen p53 (Homo sapiens) (UniProt P04637); assay: Inhibition of p53 phosphorylation at Ser-15 residue in human A549 cells at 2 times antiproliferative IC50 after 48 hrs by Western blot method; type: cell-based; procedure, shortened: as §2
Sequence of Cellular tumor antigen p53 (Homo sapiens) (P04637 whole entry, looked up): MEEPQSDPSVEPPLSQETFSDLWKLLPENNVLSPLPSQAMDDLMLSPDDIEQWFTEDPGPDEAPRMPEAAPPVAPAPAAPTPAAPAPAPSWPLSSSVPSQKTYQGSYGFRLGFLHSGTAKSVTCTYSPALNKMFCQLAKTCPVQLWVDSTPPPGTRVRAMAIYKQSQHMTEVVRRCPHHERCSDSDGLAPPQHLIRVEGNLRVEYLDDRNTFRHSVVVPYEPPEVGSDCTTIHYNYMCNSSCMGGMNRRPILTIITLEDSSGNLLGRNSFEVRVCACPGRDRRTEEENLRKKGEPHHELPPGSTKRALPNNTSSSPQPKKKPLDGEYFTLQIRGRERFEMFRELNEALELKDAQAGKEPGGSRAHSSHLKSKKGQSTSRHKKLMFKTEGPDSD

A549 [9] = assay: Downregulation of TGM2 protein expression in human A549 cells at 2 times antiproliferative IC50 after 48 hrs by Western blot method; type: functional, cell-based; procedure, shortened: as §2
MAP kinase p38 [10] = target: T1, MAP kinase p38 (Homo sapiens, UniProt O15264+Q15759+Q16539+P53778); assay: Inhibition of p38 phosphorylation at Thr180/Tyr182 residues in human A549 cells at 2 times antiproliferative IC50 after 48 hrs by Western blot method; type: cell-based; procedure, shortened: as §2
[11] = Selectivity ratio of IC50 for human A549 cells to IC50 for human SW620 cells; type: functional
[12] = Selectivity ratio of IC50 for human CFPAC-1 cells to IC50 for human SW620 cells; type: functional
[13] = Selectivity ratio of IC50 for human HeLa cells to IC50 for human SW620 cells; type: functional
MAP kinase p38 [14] = target: T1, MAP kinase p38; assay: Inhibition of MAPK p38 (unknown origin); type: protein assay

| Compound | IC50 (A549 [1]) [µM] | IC50 (CFPAC-1) [µM] | IC50 (HeLa) [µM] | IC50 (SW-620) [µM] | IC50 (WI-38) [µM] | further results |
| --- | --- | --- | --- | --- | --- | --- |
| CC(C)NC(=N)c1ccc2[nH]c(-c3ccc(OCc4cn(-c5ccc(Cl)cc5)nn4)cc3)nc2c1.Cl | 0.05 | > 100 | 17.5 | 48.7 | 8.04 | Activity (A549 [2]): 2.78%; Activity (A549 [3]): 28.33%; Activity (A549 [4]): 28.89%; Activity (A549 [5]): 40%; Activity (A549 [6]): inactive; Activity (A549 [7]): inactive; inhibition [8]: Active; Activity (A549 [9]): inactive; inhibition (MAP kinase p38 [10]): Active |
| Cl.c1ccc(Cn2cc(COc3ccc(-c4nc5cc(C6=NCCN6)ccc5[nH]4)cc3)nn2)cc1 | 0.07 | 29.2 | 6.67 | 28.1 | 6.89 | Activity (A549 [2]): 6.43%; Activity (A549 [3]): 27.49%; Activity (A549 [4]): 49.71%; Activity (A549 [5]): 16.37%; Activity (A549 [6]): Active; Activity (A549 [7]): Active; inhibition [8]: Active; Activity (A549 [9]): Active; inhibition (MAP kinase p38 [10]): Active |
| N=C(N)c1ccc2[nH]c(-c3ccc(OCc4cn(-c5ccccc5)nn4)cc3)nc2c1 | 53.3 | 29.9 | 18.8 | 31.5 | 8.08 | – |
| Clc1ccc(-n2cc(COc3ccc(-c4nc5ccccc5[nH]4)cc3)nn2)cc1 | 7.96 | > 100 | > 100 | 99.3 | 1.11 | – |
| CC(C)NC(=N)c1ccc2[nH]c(-c3ccc(OCc4cn(-c5ccc(F)cc5)nn4)cc3)nc2c1 | 8.37 | 0.71 | 0.59 | 37.9 | 0.66 | – |
| Cl.Clc1ccc(Cn2cc(COc3ccc(-c4nc5cc(C6=NCCN6)ccc5[nH]4)cc3)nn2)cc1 | 9.34 | 6.82 | 5.06 | 0.05 | 5.77 | Ratio IC50 [11]: >100; Ratio IC50 [12]: >100; Ratio IC50 [13]: >100 |
| Clc1ccc(-n2cc(COc3ccc(-c4nc5cc(C6=NCCN6)ccc5[nH]4)cc3)nn2)cc1 | 0.06 | 16.9 | 0.22 | 3.65 | 2.24 | – |
| N=C(N)c1ccc2[nH]c(-c3ccc(OCc4cn(Cc5ccccc5)nn4)cc3)nc2c1 | 9.47 | 34.4 | 13.7 | 30.9 | 0.89 | – |
| N=C(N)c1ccc2[nH]c(-c3ccc(OCc4cn(-c5ccc(F)cc5)nn4)cc3)nc2c1 | 81 | > 100 | 7.39 | 37.9 | 0.7 | – |
| N=C(N)c1ccc2[nH]c(-c3ccc(OCc4cn(-c5ccc(Cl)cc5)nn4)cc3)nc2c1 | 0.05 | 18.5 | 0.8 | 7.57 | 5.03 | – |
| CC(C)NC(=N)c1ccc2[nH]c(-c3ccc(OCc4cn(-c5ccc(C(F)(F)F)cc5)nn4)cc3)nc2c1 | 85.8 | > 100 | 13.7 | 50.1 | 0.32 | – |
| CC(C)NC(=N)c1ccc2[nH]c(-c3ccc(OCc4cn(-c5ccccc5)nn4)cc3)nc2c1 | > 100 | > 100 | 16.6 | 62.1 | 0.99 | – |
| FC(F)(F)c1ccc(-n2cc(COc3ccc(-c4nc5cc(C6=NCCN6)ccc5[nH]4)cc3)nn2)cc1 | 0.59 | 0.65 | 2.69 | 6.35 | 0.69 | – |
| CC(C)NC(=N)c1ccc2[nH]c(-c3ccc(OCc4cn(Cc5ccc(Cl)cc5)nn4)cc3)nc2c1 | 4.98 | > 100 | > 100 | 36.5 | 0.7 | – |
| c1ccc(-n2cc(COc3ccc(-c4nc5cc(C6=NCCN6)ccc5[nH]4)cc3)nn2)cc1 | 49.7 | 26.2 | 7.78 | 29.6 | 0.1 | – |
| CC(C)NC(=N)c1ccc2[nH]c(-c3ccc(OCc4cn(Cc5ccccc5)nn4)cc3)nc2c1 | 6.18 | > 100 | 8.8 | 58.6 | 65.4 | – |
| Clc1ccc(-n2cc(COc3ccc(-c4nc5ccc(Cl)cc5[nH]4)cc3)nn2)cc1 | 2.91 | 3.74 | 3.54 | 4.28 | 1.52 | – |
| Clc1ccc(-n2cc(-c3nc4cc(C5=NCCN5)ccc4[nH]3)nn2)cc1 | 3.86 | 0.83 | 0.69 | 1.67 | 2.72 | – |
| O=c1[nH]cc(F)c(=O)[nH]1 [FLUOROURACIL] | 2.8 | – | – | – | – | – |
| N=C(N)c1ccc2[nH]c(-c3ccc(OCc4cn(-c5ccc(I)cc5)nn4)cc3)nc2c1 | 0.45 | 21.5 | 6.45 | 0.95 | 0.62 | – |
| Fc1ccc(-n2cc(COc3ccc(-c4nc5cc(C6=NCCN6)ccc5[nH]4)cc3)nn2)cc1 | > 100 | > 100 | 0.98 | 2.31 | 0.09 | – |
| CC(C)NC(=N)c1ccc2[nH]c(CCc3cn(-c4ccc(Cl)cc4)nn3)nc2c1 | 33.4 | 36.1 | 3.11 | 56.8 | 3.71 | – |
| CC(C)NC(=N)c1ccc2[nH]c(-c3cn(-c4ccc(Cl)cc4)nn3)nc2c1 | 27.1 | 16 | 0.85 | 32.5 | 6.85 | – |
| Brc1ccc(-c2c[nH]c([C@@H]3Cc4ccccc4CN3)n2)cc1 | – | – | – | – | – | IC50 (MAP kinase p38 [14]): 1.9 µM |
| CC(C)NC(=N)c1ccc2[nH]c(-c3ccc(OCc4cn(-c5ccc(I)cc5)nn4)cc3)nc2c1 | 0.08 | 5.13 | 0.51 | 0.69 | 0.2 | – |
| N=C(N)c1ccc2[nH]c(-c3ccc(OCc4cn(-c5ccc(C(F)(F)F)cc5)nn4)cc3)nc2c1 | 0.84 | 2.09 | 0.32 | 0.36 | 0.52 | – |
| Cc1ccc(-n2nc(C(C)(C)C)cc2NC(=O)Nc2nc(CCOCc3ccncc3)cs2)cc1 | – | – | – | – | – | IC50 (MAP kinase p38 [14]): 0.586 µM |
| Ic1ccc(-n2cc(COc3ccc(-c4nc5cc(C6=NCCN6)ccc5[nH]4)cc3)nn2)cc1 | > 100 | 0.86 | 0.42 | 0.37 | 0.22 | – |
